Source: ChEMBL document CHEMBL1142307, “Design, synthesis, and radiosensitizing activities of sugar-hybrid hypoxic cell radiosensitizers” (Bioorg Med Chem, 2008)

Experiments:
[1] = Partition coefficient by Shake flask method; assay type: physicochemical; conditions: octanol/water
How it was run: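 1 mg compound dissolved in 0.1 M phosphate buffer pH 7.40 as stock; absorbance read at 325 nm before partitioning. 3 mL stock stirred vigorously with phosphate buffer-saturated n-octanol (20–300 mL) at room temperature for 2 h. Aqueous phase absorbance at 325 nm measured after phase separation; P_oct calculated from pre/post absorbance.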

[2] = Radiosensitizing activity at hypoxic mouse EMT6/KU cells assessed as enhancement ratio relative to etanidazole; assay type: functional

| Compound | P (partition coefficient) [1] | Ratio [2] |
| --- | --- | --- |
| CC(=O)OC[C@H]1O[C@H](OCCN(C)C(=O)Cn2ccnc2[N+](=O)[O-])[C@@H](OC(C)=O)[C@@H](OC(C)=O)[C@@H]1OC(C)=O | 0.0697 | 1.88 |
| CC(=O)OC[C@H]1O[C@@H](OCCN(C)C(=O)Cn2ccnc2[N+](=O)[O-])[C@H](OC(C)=O)[C@@H](OC(C)=O)[C@H]1OC(C)=O | 0.0355 | 1.63 |
| CN(CCO)C(=O)Cn1ccnc1[N+](=O)[O-] | 0.056 | 1.75 |
| CC(=O)N[C@H]1[C@H](OCCN(C)C(=O)Cn2ccnc2[N+](=O)[O-])O[C@H](COC(C)=O)[C@H](OC(C)=O)[C@@H]1OC(C)=O | 0.051 | 1.47 |
| CC(=O)OC[C@H]1O[C@@H](OCCN(C)C(=O)Cn2ccnc2[N+](=O)[O-])[C@H](OC(C)=O)[C@@H](OC(C)=O)[C@@H]1OC(C)=O | 0.105 | 2.3 |

Further lines, with some results ahead:

| P (partition coefficient) [1] | Compound | Ratio [2] |
| --- | --- | --- |
| < 0.01 | CN(CCO[C@@H]1O[C@H](CO)[C@H](O)[C@H](O)[C@H]1O)C(=O)Cn1ccnc1[N+](=O)[O-] | 1.4 |
| < 0.01 | CN(CCO[C@@H]1O[C@H](CO)[C@@H](O)[C@H](O)[C@H]1O)C(=O)Cn1ccnc1[N+](=O)[O-] | 1.33 |
| < 0.01 | CC(=O)N[C@H]1[C@H](OCCN(C)C(=O)Cn2ccnc2[N+](=O)[O-])O[C@H](CO)[C@H](O)[C@@H]1O | 1.43 |
| < 0.01 | CN(CCO[C@H]1O[C@H](CO)[C@@H](O)[C@H](O)[C@@H]1O)C(=O)Cn1ccnc1[N+](=O)[O-] | 1.41 |
